Results from ChEMBL document CHEMBL4400509, “Conversion of Quinazoline Modulators from Inhibitors to Activators of β-Glucocerebrosidase” (J Med Chem, 2019).
Active and inactive are the calls of the source. No cut-off for these calls is given here.

The molecules below were run against T1, Lysosomal acid glucosylceramidase (Homo sapiens, UniProt P04062) (assay: Inhibition of wild type recombinant human lysosomal beta-glucocerebrosidase using 4-methylumbelliferyl-beta-D-glucopyranoside as substrate preincubated for 5 mins followed by substrate addition and measured after 30 mins by fluorescence assay). Settings: not given.
T1 sequence (P04062 whole entry): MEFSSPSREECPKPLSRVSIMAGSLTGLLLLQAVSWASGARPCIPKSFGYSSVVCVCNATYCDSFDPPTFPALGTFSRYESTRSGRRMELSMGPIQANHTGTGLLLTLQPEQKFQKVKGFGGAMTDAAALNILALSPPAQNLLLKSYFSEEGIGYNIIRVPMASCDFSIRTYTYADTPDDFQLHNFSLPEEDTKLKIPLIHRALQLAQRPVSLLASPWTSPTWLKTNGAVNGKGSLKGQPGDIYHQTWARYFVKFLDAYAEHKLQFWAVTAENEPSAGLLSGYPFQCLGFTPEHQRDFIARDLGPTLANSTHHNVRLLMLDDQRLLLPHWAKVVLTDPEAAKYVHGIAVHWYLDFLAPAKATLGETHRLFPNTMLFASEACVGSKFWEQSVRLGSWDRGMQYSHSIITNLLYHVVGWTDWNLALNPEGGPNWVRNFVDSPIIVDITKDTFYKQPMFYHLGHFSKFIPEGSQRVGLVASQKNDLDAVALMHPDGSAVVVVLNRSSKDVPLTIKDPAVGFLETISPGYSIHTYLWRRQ

SMILES | IC50
CN(c1nc(-c2cccnc2)nc2ccccc12)C1CCCCCC1 | 9.94 µM
CN(c1nc(-c2cccnc2)nc2ccccc12)C1CCCCCCC1 | 8.38 µM

Results, then the molecule that gave them:

IC50 | SMILES
1.88 µM | CC(COc1ccccc1)Nc1nc(-c2cccnc2)nc2ccccc12 (configuration not stated)
2.54 µM | c1ccc(OCCCNc2nc(-c3cccnc3)nc3ccccc23)cc1
7.3 µM | c1ccc(COCCNc2nc(-c3cccnc3)nc3ccccc23)cc1
4.24 µM | CC(CNc1nc(-c2cccnc2)nc2ccccc12)Oc1ccccc1 (configuration not stated)
0.43 µM | CN(c1nc(-c2cccnc2)nc2ccccc12)[C@H]1CCc2ccccc2C1
5.87 µM | CN(c1nc(-c2cccnc2)nc2ccccc12)[C@@H]1CCc2ccccc2C1

These molecules were tested against T1, Lysosomal acid glucosylceramidase (assay: Activation of wild type recombinant human lysosomal beta-glucocerebrosidase using 4-methylumbelliferyl-beta-D-glucopyranoside as substrate preincubated for 5 mins followed by substrate addition and measured after 30 mins by fluorescence assay). Settings: not given.
Method in brief: (§1)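 Recombinant wild-type human GCase (velaglucerase alfa), 7.5 nM final, in 50 mM citric acid/176 mM K2HPO4/0.01% Tween-20, pH 5.9. Enzyme was preincubated 5 min at room temperature with compound (12-point series, 48 nM–100 μM final). 4MU-β-Glc (1.5 mM final) was added, and the reaction ran 30 min at 37 °C. It was stopped with 1 M NaOH/1 M glycine, pH 10, and read at ex 365/em 440 nm. Triplicate, mean.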

SMILES | AC50
CN(CCOc1ccccc1)c1nc(-c2ccsc2)nc2ccccc12 | Not Active
CN(CCOc1ccccc1)c1nc(-c2cccs2)nc2ccccc12 | Not Active
CN(CCOc1ccccc1)c1nc(-c2ccccc2)nc2ccccc12 | Not Active

Continued, values first:

AC50 | SMILES
Not Active | c1ccc(OCCN(CC2CC2)c2nc(-c3cccnc3)nc3ccccc23)cc1
Not Active | c1cncc(-c2nc(N3CCc4[nH]c5ccccc5c4C3)c3ccccc3n2)c1

Same assay, conditions: read-out: AC50

SMILES | AC50
CN(Cc1nc2ccccc2[nH]1)c1nc(-c2cccnc2)nc2ccccc12 | 7.92 µM
CN(c1nc(-c2cccnc2)nc2ccccc12)C1CCCC1 | 6.36 µM
CCCN(CCOc1ccccc1)c1nc(-c2cccnc2)nc2ccccc12 | 3.18 µM
CN(CCCOc1ccccc1)c1nc(-c2cccnc2)nc2ccccc12 | 6.16 µM
CN(Cc1ccc2c(c1)OCCO2)c1nc(-c2cccnc2)nc2ccccc12 | 4.88 µM
CN(C[C@@H]1COc2ccccc2O1)c1nc(-c2cccnc2)nc2ccccc12 | 2.37 µM
CN(Cc1ccc2c(c1)OCO2)c1nc(-c2cccnc2)nc2ccccc12 | 1.63 µM
CCN(CCOc1ccccc1)c1nc(-c2cccnc2)nc2ccccc12 | 5.38 µM
CN(CCOc1ccccc1)c1nc(-c2ccoc2)nc2ccccc12 | 1.68 µM
CN(c1nc(-c2cccnc2)nc2ccccc12)C1CCCCC1 | 2.36 µM
CN(CCOc1ccccc1)c1nc(-c2ccncc2)nc2ccccc12 | 2.89 µM
CN(CCOCc1ccccc1)c1nc(-c2cccnc2)nc2ccccc12 | 16.9 µM
CN(Cc1ccc2nsnc2c1)c1nc(-c2cccnc2)nc2ccccc12 | 1.84 µM
CN(CCOc1ccccc1)c1nc(-c2ccccn2)nc2ccccc12 | > 50 µM
CN(CCOc1ccccc1)c1nc(-c2cncnc2)nc2ccccc12 | 0.89 µM
CN(CCOc1ccccc1)c1nc(-c2ccco2)nc2ccccc12 | 21.7 µM

Next, values leading:

AC50 | SMILES
3.65 µM | c1ccc(O[C@@H]2CCCN(c3nc(-c4cccnc4)nc4ccccc34)C2)cc1
4.75 µM | c1ccc(O[C@H]2CCCN(c3nc(-c4cccnc4)nc4ccccc34)C2)cc1
4.27 µM | c1cncc(-c2nc(N3CCc4c([nH]c5ccccc45)C3)c3ccccc3n2)c1
9.74 µM | c1cncc(-c2nc(N3CCOc4ccccc4C3)c3ccccc3n2)c1
4.47 µM | c1ccc(CC2CCCCN2c2nc(-c3cccnc3)nc3ccccc23)cc1 (configuration not stated)
6.9 µM | CN(Cc1nc2ccccc2s1)c1nc(-c2cccnc2)nc2ccccc12
14.9 µM | CN1Cc2ccc(CN(C)c3nc(-c4cccnc4)nc4ccccc34)cc2C1
44.1 µM | c1cncc(-c2nc(N3CCCOCC3)c3ccccc3n2)c1
16.1 µM | CN(Cc1nc2ccccc2o1)c1nc(-c2cccnc2)nc2ccccc12
7.52 µM | CC(COc1ccccc1)N(C)c1nc(-c2cccnc2)nc2ccccc12 (configuration not stated)
5.18 µM | c1ccc(CC2CCCN(c3nc(-c4cccnc4)nc4ccccc34)C2)cc1 (configuration not stated)
2.3 to 3.55 µM | CN(CCOc1ccccc1)c1nc(-c2cccnc2)nc2ccccc12
1.63 µM | CN(Cc1cnc2ccccc2n1)c1nc(-c2cccnc2)nc2ccccc12
1.39 µM | CN(CCc1ccccc1)c1nc(-c2cccnc2)nc2ccccc12
3.99 µM | CN(CCCCc1ccccc1)c1nc(-c2cccnc2)nc2ccccc12
1.56 µM | c1ccc(OCCNc2nc(-c3cccnc3)nc3ccccc23)cc1
1.17 µM | c1ccc(OC2CCN(c3nc(-c4cccnc4)nc4ccccc34)C2)cc1 (configuration not stated)
4.66 µM | c1ccc(C2CCCN(c3nc(-c4cccnc4)nc4ccccc34)C2)cc1 (configuration not stated)
8.97 µM | CC(CN(C)c1nc(-c2cccnc2)nc2ccccc12)Oc1ccccc1 (configuration not stated)
3.8 µM | CN(Cc1ccc2ccccc2c1)c1nc(-c2cccnc2)nc2ccccc12

These molecules were tested against T2, Lysosomal acid glucosylceramidase (Homo sapiens) (UniProt P04062) (assay: Activation of wild type recombinant human lysosomal beta-glucocerebrosidase at 0.048 to 100 uM using 4-methylumbelliferyl-beta-D-glucopyranoside as substrate preincubated for 5 mins followed by substrate addition and measured after 30 mins by fluorescence assay relative to control). Settings: not given.
T2 sequence (whole entry): T1 sequence (P04062 whole entry)
Method in brief: as §1

SMILES | Emax
CN(CCOc1ccccc1)c1nc(-c2ccsc2)nc2ccccc12 | inactive
CN(Cc1nc2ccccc2[nH]1)c1nc(-c2cccnc2)nc2ccccc12 | 197%
CN(c1nc(-c2cccnc2)nc2ccccc12)C1CCCC1 | 149%
CCCN(CCOc1ccccc1)c1nc(-c2cccnc2)nc2ccccc12 | 132%
CN(CCCOc1ccccc1)c1nc(-c2cccnc2)nc2ccccc12 | 208%
CN(Cc1ccc2c(c1)OCCO2)c1nc(-c2cccnc2)nc2ccccc12 | 488%
CN(C[C@@H]1COc2ccccc2O1)c1nc(-c2cccnc2)nc2ccccc12 | 296%
CN(Cc1ccc2c(c1)OCO2)c1nc(-c2cccnc2)nc2ccccc12 | 160%
CN(CCOc1ccccc1)c1nc(-c2cccs2)nc2ccccc12 | inactive
CCN(CCOc1ccccc1)c1nc(-c2cccnc2)nc2ccccc12 | 478%
CN(CCOc1ccccc1)c1nc(-c2ccoc2)nc2ccccc12 | 145%
CN(c1nc(-c2cccnc2)nc2ccccc12)C1CCCCC1 | 137%
CN(CCOc1ccccc1)c1nc(-c2ccccc2)nc2ccccc12 | inactive
CN(CCOc1ccccc1)c1nc(-c2ccncc2)nc2ccccc12 | 690%
CN(CCOCc1ccccc1)c1nc(-c2cccnc2)nc2ccccc12 | 394%
CN(Cc1ccc2nsnc2c1)c1nc(-c2cccnc2)nc2ccccc12 | 337%
CN(CCOc1ccccc1)c1nc(-c2cncnc2)nc2ccccc12 | 634%
CN(CCOc1ccccc1)c1nc(-c2ccco2)nc2ccccc12 | 229%

Further lines, results first:

Emax | SMILES
302% | c1ccc(O[C@@H]2CCCN(c3nc(-c4cccnc4)nc4ccccc34)C2)cc1
223% | CN(CCCc1ccccc1)c1nc(-c2cccnc2)nc2ccccc12
237% | c1ccc(O[C@H]2CCCN(c3nc(-c4cccnc4)nc4ccccc34)C2)cc1
175% | c1cncc(-c2nc(N3CCc4c([nH]c5ccccc45)C3)c3ccccc3n2)c1
inactive | c1ccc(OCCN(CC2CC2)c2nc(-c3cccnc3)nc3ccccc23)cc1
438% | c1cncc(-c2nc(N3CCOc4ccccc4C3)c3ccccc3n2)c1
364% | c1ccc(CC2CCCCN2c2nc(-c3cccnc3)nc3ccccc23)cc1 (configuration not stated)
517% | CN(Cc1nc2ccccc2s1)c1nc(-c2cccnc2)nc2ccccc12
428% | CN1Cc2ccc(CN(C)c3nc(-c4cccnc4)nc4ccccc34)cc2C1
423% | c1cncc(-c2nc(N3CCCOCC3)c3ccccc3n2)c1
643% | CN(Cc1nc2ccccc2o1)c1nc(-c2cccnc2)nc2ccccc12
345% | CC(COc1ccccc1)N(C)c1nc(-c2cccnc2)nc2ccccc12 (configuration not stated)
160% | c1ccc(CC2CCCN(c3nc(-c4cccnc4)nc4ccccc34)C2)cc1 (configuration not stated)
552 to 761% | CN(CCOc1ccccc1)c1nc(-c2cccnc2)nc2ccccc12
674% | CN(Cc1cnc2ccccc2n1)c1nc(-c2cccnc2)nc2ccccc12
126% | CN(CCc1ccccc1)c1nc(-c2cccnc2)nc2ccccc12
190% | CN(CCCCc1ccccc1)c1nc(-c2cccnc2)nc2ccccc12
inactive | c1cncc(-c2nc(N3CCc4[nH]c5ccccc5c4C3)c3ccccc3n2)c1
140% | c1ccc(OCCNc2nc(-c3cccnc3)nc3ccccc23)cc1
276% | c1ccc(OC2CCN(c3nc(-c4cccnc4)nc4ccccc34)C2)cc1 (configuration not stated)
130% | c1ccc(C2CCCN(c3nc(-c4cccnc4)nc4ccccc34)C2)cc1 (configuration not stated)
390% | CC(CN(C)c1nc(-c2cccnc2)nc2ccccc12)Oc1ccccc1 (configuration not stated)
155% | CN(Cc1ccc2ccccc2c1)c1nc(-c2cccnc2)nc2ccccc12

Species: Homo sapiens
Assay: Induction of post-ER GCase activity in fibroblast cells harboring N370S/84GG double mutant derived from Gaucher's disease patient at 25 uM using PFB-FDGlu as substrate preincubated for 3 days followed by substrate addition and measured after 1 hr for every 20 mins in presence of bafilomycin by fluorescence assay
Assay type: cell-based
Settings: not given

SMILES | Activity
OC[C@H]1CNC[C@@H](O)[C@@H]1O | inactive

What follows are molecules tested on Fibroblast (assay: Induction of post-ER GCase level in fibroblast cells harboring N370S/84GG double mutant derived from Gaucher's disease patient at 25 uM by immunoblotting analysis). Settings: Homo sapiens.
Assay type: functional, cell-based
Method in brief: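 N370S/84GG patient fibroblasts, compound-treated 3 days (DMSO 0.1% v/v vehicle) and lysed in 1% Triton X-100. Lysates were left undigested or digested with Endo H or PNGase F. They were then immunoblotted for GCase with GAPDH as loading control, and post-ER form was taken as Endo H-resistant band. n = 4.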

SMILES | Activity
OC[C@H]1CNC[C@@H](O)[C@@H]1O | inactive
